# Assay outcomes deposited in PubChem by Broad Institute.
# CASP6 VEID inh: caspase-6 (human) enzyme inhibition; purified caspase-6, Z-VEID-R110 cleavage fluorescence; inhibition, % at 12.5 µM; actives 0.53% (n = 350,000);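 active means mean inhibition across replicates at least about 35%, with every replicate also reaching that limit, limit read from the data; inconclusive means only one of the two criteria met; inactive means neither criterion met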;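 further: 0% = median of neutral control wells and 100% = no fluorescence left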
# Target sequence (P55212 24-179 limits assumed): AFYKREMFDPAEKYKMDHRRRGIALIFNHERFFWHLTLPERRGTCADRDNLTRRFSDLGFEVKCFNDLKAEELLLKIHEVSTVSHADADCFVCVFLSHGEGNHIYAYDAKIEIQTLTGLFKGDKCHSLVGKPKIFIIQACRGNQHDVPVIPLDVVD
# Target sequence (P55212 194-293 limits assumed): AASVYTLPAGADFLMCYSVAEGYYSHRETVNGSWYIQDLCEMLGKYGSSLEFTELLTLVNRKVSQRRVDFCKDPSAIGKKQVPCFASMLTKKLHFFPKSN
# Xi reactivation: reactivates the inactive X chromosome in mouse fibroblasts; AID 743238; XiGFP mouse fibroblasts, % GFP-positive cells imaging, 3 d; cells co-treated with 5-aza-dC sensitizer; scaled so ellipticine positive control = 100%; activation, % at 7.58 µM; actives 0.055% (n = 360,000);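 active means mean normalized replicate activation at least 10% and every replicate at or above 10%; inconclusive means only one of the two criteria met; inactive means mean below 10% and not all replicates reach 10%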;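 further: 0% = median of on-plate neutral control wells and 100% = ellipticine 6 µM median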
#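 assay system = SV40-immortalized XiGFP fibroblast cells, line 68-5-11 | buffer or medium = DMEM plus 5-aza-dC sensitizer | doses = single-point pinned compound dosing | times = 3-day compound exposure, then 15 min fixation at room temperature | benchmarks = positive control ellipticine, 6 µM final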
# CaV13 FRET inh: Primary screen for inhibitors of IQ motif and Ca2+-dependent inactivation inhibitor domain binding in CACNA1D, Förster resonance energy transfer in living cells, …. actives 0.098% (n = 340,000). inhibition, % at 12.3 µM. HEK cells, CFP/YFP FRET ICDI-IQ, plate reader, 10 min; percent FRET-ratio fall versus neutral wells. AID 743397;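 active means mean replicate inhibition of at least 30% and at least 1% of replicates passing that level; inconclusive means only one of the two criteria is met; inactive means neither criterion is met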;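 further: 0% = median of the neutral control wells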
# FN deposit inh: fibronectin deposition inhibition. actives 0.086% (n = 350,000). inhibition, % at 12.6 µM. AH1F fibroblasts, Alexa488-fibronectin deposition fluorescence, overnight. AID 743247;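 active means mean inhibition across replicates of 30% or more, regardless of how many single replicates reach that level; inconclusive means mean under 30% yet at least half of replicates reach 30%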;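 further: positive control wells lacked labelled fibronectin entirely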
#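 Material – AH1F fibroblast monolayer, labelled fibronectin deposition · Reagent – labelled fibronectin 24 nM · Timing – 1 h adhesion, overnight exposure · Measured by – fluorescence at 485 nm excitation, 525 nm emission · Read-out – inhibition of fibronectin deposition signal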
# DENV2 CPE: protects cells from dengue virus 2 cytopathic effect. DENV2-infected cells, cytopathic effect rescue, plate reader. CPE inhibition, % at 9.99 µM. actives 1.7% (n = 350,000); in the data active means CPE inhibition above about 20%, passing the limit was not always enough; inconclusive means no clear call, values can overlap the other calls; tested in BHK-21 cells;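 further: 0% = median of neutral control wells and 100% = median of positive control wells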
# Starred values were filed as active, the others as inactive; ? = inconclusive; . = no result shown. Rows were chosen to be rich in hits. Some 2% of all compounds tested hit in one or more screens of this group.
SMILES,CASP6 VEID inh,Xi reactivation,CaV13 FRET inh,FN deposit inh,DENV2 CPE
CCN(CC)C1=CC2=CC(=C(C#N)C#N)CCC2CC1 (stereo not drawn),-2.7,81.6*,23.7,-77.0,.
CC(=O)Nc1cccc2c1O[C@H](CN(C)C(C)=O)[C@@H](C)CN(C)C2=O,.,0.0,.,-3.2,.
CCCNC(=O)N1CC2(CCN(Cc3ccc(F)cc3)CC2)c2c([nH]c3cc(OC)ccc23)[C@H]1CO,.,0.3,.,.,.
CC1(C(=O)NS(=O)(=O)Cc2cccc(Cl)c2)CCN1C(=O)c1ccc(C2CCCCC2)cc1 (stereo not drawn),14.2,0.0,-2.8,.,89.8*
C[C@@H]1CN(C)C(=O)c2cccc(NS(C)(=O)=O)c2O[C@@H]1CN(C)C,.,0.0,.,-0.1,.
COc1ccccc1-c1ccc([C@H]2[C@H]3CN(C(=O)c4ccncc4)CCCCN3[C@H]2CO)cc1,-2.6,0.0,.,.,22.2*
CC(C)NC(=O)Nc1ccc2c(c1)C(=O)N([C@@H](C)CO)C[C@@H](C)[C@@H](CN(C)S(=O)(=O)c1ccc(Cl)cc1)OCCCC[C@@H](C)O2,-0.9,0.0,.,-11.0,17.0
C[C@H](CO)N1C[C@H](C)[C@@H](CN(C)S(=O)(=O)c2ccccc2F)OCc2cnnn2CCCC1=O,-0.4,0.1,-9.3,-8.0,5.3
C[C@H](CO)N1C[C@H](C)[C@@H](CN(C)C(=O)CCCN(C)C)OCCCC[C@H](C)Oc2ccc(NS(=O)(=O)c3cccs3)cc2C1=O,-19.7,0.2,.,.,-5.4
C[C@@H]1CN([C@H](C)CO)C(=O)Cc2cc(NC(=O)Cc3ccccc3)ccc2O[C@@H]1CN(C)Cc1ccc(Oc2ccccc2)cc1,-0.5,-0.5,.,.,-1.7
CN1C(=O)c2cc(NC(=O)Nc3ccccc3F)ccc2OC[C@H]2O[C@H](CC(=O)NCc3ccc(-c4ccccc4)cc3)CC[C@@H]21,0.2,0.0,.,2.3,?
COc1ccccc1-c1cnc2c(c1)C(=O)N([C@@H](C)CO)C[C@H](C)[C@H](CN(C)Cc1cccnc1)O2,2.4,0.2,.,-8.9,1.4
C[C@H](CO)N1C[C@H](C)[C@@H](CN(C)C)Oc2ncc(C3=CCCC3)cc2C1=O,0.5,-0.9,.,-12.1,0.6
O=C(c1cnccn1)N1CC[C@@H]2[C@@H](CO)Nc3ccc(-c4ccccc4F)cc3[C@@H]21,-0.9,0.3,.,-0.9,113.8*
CO[C@@H]1CN(C)C(=O)c2ccc(NC(=O)c3ccc(-c4ccccc4)cc3)cc2OC[C@@H](C)NC[C@H]1C,0.2,0.1,.,39.7*,10.3
C[C@H]1CN([C@@H](C)CO)C(=O)Cc2cc(NC(=O)CCN3CCOCC3)ccc2O[C@H]1CN(C)Cc1ccc(-c2ccccc2)cc1,0.1,0.2,.,.,16.3
Cc1ccc(C(=O)NCC(c2ccco2)N2CCc3ccccc32)cc1 (stereo not drawn),-2.2,0.4,-6.2,-16.8,-6.7
CC1(C(=O)NS(=O)(=O)Cc2ccccc2)CCN1C(=O)c1ccc(C2CCCCC2)cc1 (stereo not drawn),-0.5,0.1,-3.6,7.7,-4.5
CCNC(=O)C1(C)CCN(Cc2noc(-c3c(C)noc3C)n2)C1 (stereo not drawn),-0.3,0.0,-10.2,-17.8,44.6*
CCOc1ccc(C2C(C#N)=C(N)Oc3cc(O)ccc32)cc1OCC (stereo not drawn),-0.2,0.0,57.7*,-1.1,-3.7
C[C@H](CO)N1C[C@H](C)[C@@H](CN(C)Cc2ccc(Oc3ccccc3)cc2)Oc2c(NC(=O)Nc3ccc(C(F)(F)F)cc3)cccc2C1=O,-1.1,-1.1,.,-15.0,24.2*
C[C@@H]1CN([C@@H](C)CO)C(=O)c2cc(-c3ccccc3)cnc2O[C@@H]1CN(C)C(=O)c1cccc(F)c1,.,-1.0,.,18.8,.
O=C(Nc1ccc(C(F)(F)F)cc1)N[C@@H]1CC[C@H](CCn2cc(C3(O)CCCC3)nn2)O[C@@H]1CO,-3.8,0.1,.,.,-1.6
C[C@@H]1CCCCO[C@H](CN(C)C(=O)CCCN(C)C)[C@H](C)CN([C@@H](C)CO)C(=O)c2cc(NS(=O)(=O)c3cccs3)ccc2O1,-21.6,0.4,.,.,-11.7
C[C@@H]1CN([C@@H](C)CO)C(=O)c2cc(NC(=O)c3ccccc3)ccc2O[C@@H](C)CCCCO[C@@H]1CN(C)C(=O)C1CCCCC1,-4.0,-0.3,.,.,0.1
SMILES,CASP6 VEID inh,Xi reactivation,CaV13 FRET inh,FN deposit inh,DENV2 CPE
C[C@H]1CN([C@@H](C)CO)C(=O)c2cccc(NC(=O)CCCCCC(=O)Nc3ccccc3N)c2O[C@H]1CN(C)S(=O)(=O)c1cccs1,1.8,-1.2,.,-14.3,54.8*
CCCN1C[C@H](C)[C@H](OC)CN(C)C(=O)c2ccc(NC(=O)CC(F)(F)F)cc2OC[C@H]1C,-1.9,0.1,.,.,12.6
CC(C)CC#Cc1ccc2c(c1)O[C@@H](CN(C)Cc1ccccc1F)[C@H](C)CN([C@H](C)CO)S2(=O)=O,3.5,-0.5,.,-18.0,-3.7
O=C(C[C@@H]1C=C[C@H](NC(=O)Cc2ccccn2)[C@H](CO)O1)NCCCN1CCOCC1,0.4,0.4,.,-11.3,32.6*
CO[C@H]1CN(C)C(=O)c2cc(NS(C)(=O)=O)ccc2OC[C@@H](C)N(C(=O)c2ccc3c(c2)OCO3)C[C@H]1C,-1.4,0.3,.,1.5,27.5*
Cc1cc(C)nc(N2CCN(S(=O)(=O)c3ccc(F)cc3)CC2)n1,37.7*,-0.2,-2.1,4.6,-4.1
COCCNC(=O)c1cc2c(=O)n3cccc(C)c3nc2n(Cc2ccncc2)c1=N,.,.,42.7*,9.3,.
C[C@@H]1CN([C@H](C)CO)C(=O)c2cc(NC(=O)CCCN(C)C)ccc2O[C@@H](C)CCCCO[C@H]1CN(C)S(=O)(=O)c1ccc(F)cc1,2.3,0.4,.,2.3,16.6
CSC1=NSC2=NC(=O)/C(=C/c3coc4ccc(O)cc4c3=O)C(=N)N12,39.9*,0.0,126.3*,-15.5,.
Cc1noc(C)c1S(=O)(=O)Nc1ccc2c(c1)C(=O)N([C@@H](C)CO)C[C@@H](C)[C@@H](CN(C)Cc1ccc3c(c1)OCO3)O2,-1.9,-1.3,.,2.4,31.6*
C[C@H]1CN([C@@H](C)CO)C(=O)c2cc(NC(=O)C3CCCCC3)ccc2O[C@@H]1CN(C)C(=O)Nc1ccc(C(F)(F)F)cc1,0.5,0.1,.,5.4,-1.6
O=C(CSCc1ccccc1)Nc1ccccc1C(=O)Nc1ccc(C(=O)O)cc1,5.1,0.2,-4.3,-0.8,31.9*
COc1ccc(CN2C[C@H](O)COC[C@H]3O[C@@H](CC(=O)NCc4ccncn4)CC[C@@H]32)cc1,1.0,-0.2,.,-2.1,6.3
CO[C@H]1CN(C)C(=O)c2cc(NC(=O)c3cnccn3)ccc2OC[C@H](C)NC[C@H]1C,-1.7,0.0,.,2.8,26.8*
CO[C@@H]1CN(C)C(=O)c2ccc(NC(=O)C3CCC3)cc2OC[C@H](C)NC[C@@H]1C,-1.9,0.0,.,8.3,34.3*
Cc1noc(C)c1NC(=O)N(C)C[C@@H]1OCCCC[C@H](C)Oc2ccc(NC(=O)Nc3ccc(C(F)(F)F)cc3)cc2C(=O)N([C@@H](C)CO)C[C@@H]1C,-0.5,0.0,.,-3.5,29.6*
O=C(Nc1cc(F)ccc1F)N[C@H]1CC[C@@H](CCNC(=O)c2cnccn2)O[C@@H]1CO,-2.4,-0.4,.,8.3,-7.1
Cc1cc(OC(=O)c2ccccc2[N+](=O)[O-])c([N+](=O)[O-])c(=O)[nH]1,2.9,0.4,-6.2,-4.2,2.6
